Ki, Ratio Ki and Activity data for 20 compounds are collected here from ChEMBL document CHEMBL1138202, “Tricyclic pyrazoles. 4. Synthesis and biological evaluation of analogues of the robust and selective CB2 cannabinoid ligand 1-(2',4'-dichlorophenyl)-6-methyl-N-piperidin-1-yl-1,4-dihydroindeno[1,2-c]pyrazole-3-carboxamide” (J Med Chem, 2006).

For orientation: Ki means the dissociation constant of the complex between target and ligand, obtained from inhibition or displacement. Lower therefore signals higher affinity.

Some results are limits rather than exact numbers.

The target in test [1] is Cannabinoid receptor 2 (Mus musculus, UniProt P47936). Description: Displacement of [3H]CP-55940 from CD1 mouse spleen CB2 receptor. Type of test: tissue-based. The method in brief: (§1)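 Male CD-1 mouse brain (minus cerebellum) for CB1 or spleen for CB2, homogenised in ice-cold TME (50 mM Tris-HCl, 1 mM EDTA, 3.0 mM MgCl2, pH 7.4) and centrifuged to membranes. GF/C filtration, scintillation counting. Triplicate, five independent experiments; sigmoid fit IC50 converted to Ki.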
Sequence of Cannabinoid receptor 2 (P47936 whole entry): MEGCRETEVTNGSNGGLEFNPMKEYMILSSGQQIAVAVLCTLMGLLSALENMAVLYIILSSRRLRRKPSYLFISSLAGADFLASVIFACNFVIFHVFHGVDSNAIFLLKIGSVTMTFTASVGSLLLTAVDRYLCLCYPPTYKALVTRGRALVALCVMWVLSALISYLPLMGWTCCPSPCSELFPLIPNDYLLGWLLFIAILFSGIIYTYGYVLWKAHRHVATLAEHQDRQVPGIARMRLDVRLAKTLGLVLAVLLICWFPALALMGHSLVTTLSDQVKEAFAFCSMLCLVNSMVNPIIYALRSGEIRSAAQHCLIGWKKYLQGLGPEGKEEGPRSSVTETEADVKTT
On the technique in general: Loss of bound radioactivity is the signal in a displacement assay; it reports binding, not function.

Test [2] deals with Cannabinoid receptor 1 (Mus musculus, UniProt P47746). Description: Displacement of [3H]CP-55940 from CD1 mouse brain CB1 receptor. The class given is tissue-based. The method in brief:
as §1

Test [3] addresses Cannabinoid receptor (Mus musculus) (UniProt P47746+P47936). Description: Selectivity for CD1 mouse CB2 receptor over CB1 receptor. The class given is protein assay.
In test [4] the target is Cannabinoid receptor 2 (Homo sapiens) (UniProt P34972). Description: Intrinsic activity at CB2 receptor assessed as induction of ERK1/2 phosphorylation in HL60 cells at 10 nM after 10 mins relative to control. Type of test: functional, cell-based. The method in brief:
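HL-60 cells in RPMI 1640 with 10% heat-inactivated FBS, 37 °C, 5% CO2, used at 80% confluency. Compounds in medium with 1% DMSO added to the cell suspension for 10 min. Lysates western blotted with anti-phospho-MAPK 1/2 and read by chemiluminescence. Phospho-ERK 1/2 given as mean percentage of vehicle from five separate experiments.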

Sequence of Cannabinoid receptor 2 (Homo sapiens) (P34972 whole entry): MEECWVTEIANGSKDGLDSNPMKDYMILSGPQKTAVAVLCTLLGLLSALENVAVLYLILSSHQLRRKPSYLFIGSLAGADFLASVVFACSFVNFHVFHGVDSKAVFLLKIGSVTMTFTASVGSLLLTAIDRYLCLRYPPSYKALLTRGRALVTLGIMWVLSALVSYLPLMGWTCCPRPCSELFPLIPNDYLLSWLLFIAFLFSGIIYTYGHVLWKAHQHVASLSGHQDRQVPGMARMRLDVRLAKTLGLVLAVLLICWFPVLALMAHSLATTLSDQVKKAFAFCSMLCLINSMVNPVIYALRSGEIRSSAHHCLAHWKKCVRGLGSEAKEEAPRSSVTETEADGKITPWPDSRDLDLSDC
Sequence of Cannabinoid receptor 1 (P47746 whole entry): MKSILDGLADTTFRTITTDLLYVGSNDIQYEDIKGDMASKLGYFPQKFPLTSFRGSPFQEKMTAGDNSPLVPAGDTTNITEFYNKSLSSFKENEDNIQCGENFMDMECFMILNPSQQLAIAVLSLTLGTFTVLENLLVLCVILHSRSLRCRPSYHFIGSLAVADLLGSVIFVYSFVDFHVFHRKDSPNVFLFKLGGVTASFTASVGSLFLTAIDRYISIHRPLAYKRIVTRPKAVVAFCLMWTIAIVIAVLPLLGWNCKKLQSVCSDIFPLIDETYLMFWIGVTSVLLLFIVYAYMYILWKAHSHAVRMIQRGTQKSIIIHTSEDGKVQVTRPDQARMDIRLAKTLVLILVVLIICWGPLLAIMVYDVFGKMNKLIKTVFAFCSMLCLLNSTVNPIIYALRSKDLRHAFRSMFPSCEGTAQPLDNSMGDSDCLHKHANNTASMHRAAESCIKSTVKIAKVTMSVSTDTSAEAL
Sequence of Cannabinoid receptor (Mus musculus) (P47746 whole entry, looked up): as the sequence (P47746 whole entry) above
Sequence of Cannabinoid receptor (Mus musculus) (P47936 whole entry, looked up): as the sequence (P47936 whole entry) above

For the compound `Cc1ccc2c(c1)Cc1c(C(=O)Nc3ccc(Cl)cc3Cl)nn(-c3ccc(Cl)cc3Cl)c1-2`, the Ki was greater than 5000 nM in test [1] and 2630 nM in test [2].
Regarding `Cc1ccc(NC(=O)c2nn(-c3ccc(Cl)cc3Cl)c3c2Cc2cc(C)ccc2-3)cc1`, the values for the Ki in test [1] and in test [2] were 74 nM and greater than 5000 nM, respectively.
For `Cc1cc2c(cc1Cl)-c1c(c(C(=O)NC3CCCCC3)nn1-c1ccc(Cl)cc1Cl)C2`, the Ratio Ki in test [3] came out at 33.
With `Cc1ccc2c(c1)Cc1c(C(=O)Nc3ccc(C(F)(F)F)cc3)nn(-c3ccc(Cl)cc3Cl)c1-2`, the Ki was greater than 5000 nM in test [1] and greater than 10000 nM in test [2].
For `COc1ccc(NNC(=O)c2nn(-c3ccc(Cl)cc3Cl)c3c2Cc2cc(C)ccc2-3)cc1`, the Ki is 3000 nM in test [1] and greater than 5000 nM in test [2].
Regarding `Cc1ccc2c(c1)Cc1c(C(=O)Nc3ccc(F)cc3)nn(-c3ccc(Cl)cc3Cl)c1-2`, the Ki in test [1] is 61 nM; in test [2], greater than 5000 nM.
On the same counts, the results for `Cc1ccc2c(c1)Cc1c(C(=O)NNc3ccc(Cl)cc3)nn(-c3ccc(Cl)cc3Cl)c1-2` are greater than 5000 nM and greater than 10000 nM.
Consider `Cc1cc2c(cc1Cl)Cc1c(C(=O)NN3CCCCC3)nn(-c3ccc(Cl)cc3Cl)c1-2`, for which, in test [3], the Ratio Ki came to 14.
With `COc1ccc(NC(=O)c2nn(-c3ccc(Cl)cc3Cl)c3c2Cc2cc(C)ccc2-3)cc1`, the values for the Ki in test [1] and in test [2] were 114 nM and greater than 10000 nM, respectively.
Turning to `O=C(NN1CCCCC1)c1nn(-c2ccc(Cl)cc2Cl)c2c1Cc1cc(Cl)ccc1-2`, the Ratio Ki in test [3] was found to be 6030. In addition, the Activity in test [4] (HL-60) is 65%; in test [4] (HL-60, filed as agonist), “Agonist”.
As for `Cc1ccc2c(c1)Cc1c(C(=O)NNc3ccc([N+](=O)[O-])cc3)nn(-c3ccc(Cl)cc3Cl)c1-2`, the Ki is 2120 nM in test [1] and 4500 nM in test [2]. Moreover, in test [3], the Ratio Ki turned out to be 2.
Take `Cc1ccc(Cn2nc(C(=O)N[C@@H]3C(C)(C)[C@@H]4CC[C@@]3(C)C4)cc2-c2ccc(Cl)c(C)c2)cc1`: in test [3], the Ratio Ki was found to be 250.
Turning to `Cc1ccc2c(c1)Cc1c(C(=O)Nc3ccc(Cl)c(Cl)c3)nn(-c3ccc(Cl)cc3Cl)c1-2`, the Ki in test [1] and in test [2] was greater than 10000 nM throughout.
With `Cc1ccc2c(c1)Cc1c(C(=O)NNc3ccccc3)nn(-c3ccc(Cl)cc3Cl)c1-2`, the figures for the Ki in test [1] and in test [2] were 63 nM and 2280 nM, respectively. Moreover, the Ratio Ki in test [3] amounted to 36.
Consider `Cc1ccc2c(c1)Cc1c(C(=O)NN3CCCCC3)nn(-c3ccc(Cl)cc3Cl)c1-2`, for which the Ki amounted to 0.037 nM in test [1] and 363 nM in test [2]. For the same compound, in test [3], the Ratio Ki was 9810. Further, the Activity is 83% in test [4] (HL-60) and “Agonist” in test [4] (HL-60, filed as agonist).
Regarding `CCCCCCC(C)(C)c1ccc(C2CC(O)CC[C@H]2CCCO)c(O)c1` (single isomer, unassigned) [CP-55940], the results for the Ki in test [1] and in test [2] were 1.11 nM and 1.5 nM, respectively.
As for `Cc1ccc2c(c1)Cc1c(C(=O)Nc3ccccc3)nn(-c3ccc(Cl)cc3Cl)c1-2`, the Ki was 32.8 nM in test [1] and 2410 nM in test [2]. In test [3], the Ratio Ki was 73. Further, the Activity in test [4] (HL-60) is 125%; in test [4] (HL-60, filed as agonist) it was “Agonist”.
On the same counts, the results for `Cc1ccc2c(c1)Cc1c(C(=O)NC3CCCCC3)nn(-c3ccc(Cl)cc3Cl)c1-2` are 7.6 nM, 900 nM, 118, 61.3% and “Agonist”.
For the compound `Cc1ccc2c(c1)Cc1c(C(=O)Nc3ccc(Cl)cc3)nn(-c3ccc(Cl)cc3Cl)c1-2`, the Ki in test [1] was 177 nM; in test [2], greater than 10000 nM.
Compound `Cc1cc2c(cc1Cl)-c1c(c(C(=O)NN3CCCCC3)nn1-c1ccc(Cl)cc1Cl)C2` showed a Ki in test [1] of 200 nM. In addition, the Ratio Ki in test [3] is 4.6.
